Results taken from ChEMBL document CHEMBL1132711 (J Med Chem, 1999).

Tests used:
Progesterone receptor [1] = target: T1, Progesterone receptor (Homo sapiens, UniProt P06401); assay: Compound was evaluated for its binding affinity against baculovirus expressed Progesterone receptor
T1 sequence (P06401 whole entry): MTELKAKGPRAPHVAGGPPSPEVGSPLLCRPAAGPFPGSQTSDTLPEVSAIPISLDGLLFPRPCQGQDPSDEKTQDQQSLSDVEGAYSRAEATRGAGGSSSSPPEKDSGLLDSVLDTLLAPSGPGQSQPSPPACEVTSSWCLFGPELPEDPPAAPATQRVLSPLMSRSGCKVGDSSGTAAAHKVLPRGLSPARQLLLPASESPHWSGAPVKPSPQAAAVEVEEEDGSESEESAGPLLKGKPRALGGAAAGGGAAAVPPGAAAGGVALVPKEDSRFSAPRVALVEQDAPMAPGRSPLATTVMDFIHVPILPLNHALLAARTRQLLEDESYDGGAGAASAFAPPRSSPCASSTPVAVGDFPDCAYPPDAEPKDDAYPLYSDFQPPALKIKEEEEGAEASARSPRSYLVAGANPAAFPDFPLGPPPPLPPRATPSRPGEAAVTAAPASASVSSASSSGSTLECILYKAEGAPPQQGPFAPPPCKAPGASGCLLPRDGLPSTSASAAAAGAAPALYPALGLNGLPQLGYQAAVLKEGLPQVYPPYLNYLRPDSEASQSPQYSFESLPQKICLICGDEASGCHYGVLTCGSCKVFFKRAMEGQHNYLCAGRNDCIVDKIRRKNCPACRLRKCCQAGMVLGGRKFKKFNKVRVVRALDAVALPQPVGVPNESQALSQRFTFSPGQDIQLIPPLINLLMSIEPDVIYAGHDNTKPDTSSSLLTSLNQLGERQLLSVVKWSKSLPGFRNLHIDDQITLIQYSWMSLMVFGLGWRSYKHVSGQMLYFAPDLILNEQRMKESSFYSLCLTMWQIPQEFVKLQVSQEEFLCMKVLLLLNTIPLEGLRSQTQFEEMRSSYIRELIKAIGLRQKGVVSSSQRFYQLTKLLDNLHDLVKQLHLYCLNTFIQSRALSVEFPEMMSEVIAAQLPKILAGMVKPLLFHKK

Progesterone receptor [2] = target: T1, Progesterone receptor; assay: (§1) Compound was tested for agonistic activity by cotransfection assay against human Progesterone receptor in CV-1 cells; type: functional, cell-based
[3] = target: T2, Progesterone receptor (Homo sapiens) (UniProt P06401); assay: as §1; type: functional, cell-based
T2 sequence (whole entry): T1 sequence (P06401 whole entry)

Progesterone receptor [4] = target: T1, Progesterone receptor; assay: (§2) Agonistic activity by cotransfection assay against human Progesterone receptor in T47D cells; type: functional, cell-based
[5] = target: T2, Progesterone receptor (Homo sapiens); assay: as §2; type: functional, cell-based
In short: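 T47D human breast cancer cells (high endogenous hPR) incubated with test compound in 96-well format; alkaline phosphatase expression measured by absorbance. […] EC50 from full dose–response curves; mean of at least three separate experiments in triplicate, or single experiment where no error given.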

Androgen receptor = target: T3, Androgen receptor (Homo sapiens, UniProt P10275)
T3 sequence (P10275 whole entry): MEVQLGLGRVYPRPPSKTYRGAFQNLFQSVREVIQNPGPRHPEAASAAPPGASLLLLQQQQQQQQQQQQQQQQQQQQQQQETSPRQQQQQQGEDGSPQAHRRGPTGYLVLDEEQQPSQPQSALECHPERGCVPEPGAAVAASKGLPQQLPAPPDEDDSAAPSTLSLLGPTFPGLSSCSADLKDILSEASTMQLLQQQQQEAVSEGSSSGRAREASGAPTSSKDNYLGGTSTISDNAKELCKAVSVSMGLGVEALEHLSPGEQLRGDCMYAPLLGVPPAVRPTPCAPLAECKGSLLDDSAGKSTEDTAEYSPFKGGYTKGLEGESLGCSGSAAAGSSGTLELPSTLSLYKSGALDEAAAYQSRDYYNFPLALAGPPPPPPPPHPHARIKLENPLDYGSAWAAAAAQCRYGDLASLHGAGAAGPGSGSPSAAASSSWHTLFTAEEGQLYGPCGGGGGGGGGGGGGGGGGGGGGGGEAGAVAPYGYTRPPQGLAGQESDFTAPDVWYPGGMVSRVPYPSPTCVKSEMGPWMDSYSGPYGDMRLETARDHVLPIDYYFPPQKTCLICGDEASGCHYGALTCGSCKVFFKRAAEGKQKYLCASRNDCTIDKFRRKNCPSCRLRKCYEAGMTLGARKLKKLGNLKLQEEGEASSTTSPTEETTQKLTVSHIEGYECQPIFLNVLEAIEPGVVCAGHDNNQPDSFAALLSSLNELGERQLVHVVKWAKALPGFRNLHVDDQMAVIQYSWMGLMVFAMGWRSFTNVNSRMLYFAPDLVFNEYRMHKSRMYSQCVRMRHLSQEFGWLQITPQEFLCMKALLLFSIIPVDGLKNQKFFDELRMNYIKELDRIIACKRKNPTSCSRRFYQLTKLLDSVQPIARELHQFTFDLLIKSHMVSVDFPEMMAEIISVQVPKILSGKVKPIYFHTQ

Glucocorticoid receptor = target: T4, Glucocorticoid receptor (Homo sapiens, UniProt P04150)
T4 sequence (P04150 whole entry): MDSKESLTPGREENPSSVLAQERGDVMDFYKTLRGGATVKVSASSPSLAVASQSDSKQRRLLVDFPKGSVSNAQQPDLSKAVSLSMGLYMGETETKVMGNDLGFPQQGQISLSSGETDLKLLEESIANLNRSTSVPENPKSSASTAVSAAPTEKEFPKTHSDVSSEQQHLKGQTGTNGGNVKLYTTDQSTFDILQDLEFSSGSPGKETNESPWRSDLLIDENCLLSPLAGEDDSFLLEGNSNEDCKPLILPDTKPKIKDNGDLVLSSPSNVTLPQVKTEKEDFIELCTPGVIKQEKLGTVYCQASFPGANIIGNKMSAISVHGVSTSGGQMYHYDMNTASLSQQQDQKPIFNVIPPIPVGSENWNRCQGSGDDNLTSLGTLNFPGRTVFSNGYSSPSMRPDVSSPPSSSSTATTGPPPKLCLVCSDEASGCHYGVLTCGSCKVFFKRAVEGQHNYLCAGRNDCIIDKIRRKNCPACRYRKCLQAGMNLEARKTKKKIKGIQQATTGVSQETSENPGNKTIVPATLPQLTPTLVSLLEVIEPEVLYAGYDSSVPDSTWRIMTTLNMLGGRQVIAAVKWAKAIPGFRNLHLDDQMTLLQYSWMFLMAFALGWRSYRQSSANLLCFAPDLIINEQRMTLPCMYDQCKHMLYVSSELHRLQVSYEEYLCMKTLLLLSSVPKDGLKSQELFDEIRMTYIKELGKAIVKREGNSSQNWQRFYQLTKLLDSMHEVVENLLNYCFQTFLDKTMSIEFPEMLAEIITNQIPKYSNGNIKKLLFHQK

Progesterone receptor [6] = target: T1, Progesterone receptor; assay: (§3) Antagonistic activity by cotransfection assay against human Progesterone receptor in CV-1 cells; type: functional, cell-based
[7] = target: T2, Progesterone receptor (Homo sapiens); assay: as §3; type: functional, cell-based
Progesterone receptor [8] = target: T1, Progesterone receptor; assay: Agonistic effect on transcriptional activity in T47D cells expressing human Progesterone receptor; type: functional, cell-based
In short: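 T47D human breast cancer cells, which express high levels of hPR, incubated with test compound. Readout is absorbance from induced alkaline phosphatase expression. […] Values are the mean of at least three separate experiments in triplicate; values without SEM are from a single experiment.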

SMILES	Ki (Progesterone receptor [1])	EC50 (Progesterone receptor [2])	Efficacy [3]	EC50 (Progesterone receptor [4])	Efficacy [5]	Ki (Androgen receptor)	Ki (Glucocorticoid receptor)	IC50 (Progesterone receptor [6])	Efficacy [7]	EC50 (Progesterone receptor [8])
C[C@H]1CC(C)(C)Nc2ccc3c(c21)[C@H](c1ccc(Cl)cc1)Oc1ccccc1-3	10.1 nM	39 nM	39%							
C[C@@H]1C(=O)C(C)(C)Nc2ccc3c(c21)[C@H](c1cccc(C(F)(F)F)c1)Oc1ccccc1-3	16.6 nM	14 nM	93%	37 nM	85%	1090 nM	257 nM			
CC1(C)CC(=O)c2c(ccc3c2C(c2ccc(Cl)cc2)Oc2ccccc2-3)N1 (centres undefined)	24.6 nM							376 nM	84%	
C[C@@H]1C(=O)C(C)(C)Nc2ccc3c(c21)[C@H](c1ccccc1)Oc1ccccc1-3	6.6 nM	10 nM	92%	23.5 nM	92%	732 nM	249 nM			
CC(=O)O[C@]1(C(C)=O)CC[C@H]2[C@@H]3C[C@H](C)C4=CC(=O)CC[C@]4(C)[C@H]3CC[C@@]21C					90%					
CC1=CC(C)(C)Nc2ccc3c(c21)C(c1ccc(Cl)cc1)Oc1ccccc1-3 (centres undefined)					48%					32 nM
C[C@@H]1C(=O)C(C)(C)Nc2ccc3c(c21)[C@H](c1ccc(Cl)cc1)Oc1ccccc1-3			122%		97%	1180 nM	331 nM			
CC1CC(C)(C)Nc2ccc3c(c21)/C(=C/c1cccc(F)c1)Oc1ccccc1-3 (centres undefined)	6.3 nM	47 nM	114%							
C[C@@H]1c2c(ccc3c2[C@H](c2ccc(Cl)cc2)Oc2ccccc2-3)NC(C)(C)[C@H]1O	> 500 nM							3200 nM	69%	
C[C@@H]1C(=O)C(C)(C)Nc2ccc3c(c21)[C@H](c1cccc(F)c1)Oc1ccccc1-3	2.6 nM	6.3 nM	106%	14.8 nM	96%	620 nM	193 nM			
CC1C(=O)C(C)(C)Nc2ccc3c(c21)/C(=C/c1cccc(F)c1)Oc1ccccc1-3 (centres undefined)	3.5 nM	8.7 nM	155%	25 nM	83%	560 nM	4730 nM			
CC1=CC(C)(C)Nc2ccc3c(c21)C(c1cccc(Cl)c1)Oc1ccc(F)cc1-3 (centres undefined)				27 nM	47%					
CC1=CC(C)(C)Nc2ccc3c(c21)C(C)Oc1ccc(Cl)cc1-3 (centres undefined)					42%					
C[C@H]1C(=O)C(C)(C)Nc2ccc3c(c21)[C@H](c1cccc(C(F)(F)F)c1)Oc1ccccc1-3	123 nM	16 nM	66%	63 nM	103%	807 nM	250 nM			
CC1(C)Nc2ccc3c(c2C(C)(C)C1=O)C(c1ccc(Cl)cc1)Oc1ccccc1-3 (centres undefined)	5.3 nM	9.8 nM	36%							
C[C@H]1c2c(ccc3c2[C@H](c2ccc(Cl)cc2)Oc2ccccc2-3)NC(C)(C)[C@@H]1O	> 500 nM							460 nM	91%	
CC1=CC(C)(C)Nc2ccc3c(c21)/C(=C/c1cccc(F)c1)Oc1ccccc1-3				51 nM	55%					
C[C@@H]1CC(C)(C)Nc2ccc3c(c21)[C@H](c1ccc(Cl)cc1)Oc1ccccc1-3	91 nM	48 nM	58%					3100 nM	56%	
C[C@H]1C(=O)C(C)(C)Nc2ccc3c(c21)[C@H](c1ccc(Cl)cc1)Oc1ccccc1-3			102%		107%	698 nM	913 nM			
C[C@H]1C(=O)C(C)(C)Nc2ccc3c(c21)[C@H](c1ccccc1)Oc1ccccc1-3	28.6 nM	9 nM	103%	35 nM	102%	1080 nM	909 nM			
C[C@H]1C(=O)C(C)(C)Nc2ccc3c(c21)[C@H](c1cccc(F)c1)Oc1ccccc1-3	28 nM	8.7 nM	114%	26 nM	107%	504 nM	864 nM			
CC1(C)C=Cc2c(ccc3c2C(c2ccc(Cl)cc2)Oc2ccccc2-3)N1 (centres undefined)	10.5 nM	1300 nM	28%					140 nM	50%	
CC1C(=O)C(C)(C)Nc2ccc3c(c21)/C(=C/c1ccccc1)Oc1ccccc1-3 (centres undefined)	4.9 nM	17 nM	133%	18.3 nM	93%	1200 nM	680 nM			
C=C1CC(C)(C)Nc2ccc3c(c21)C(c1ccc(Cl)cc1)Oc1ccccc1-3 (centres undefined)		124 nM	30%					1760 nM	81%	
